Assay outcomes: PubChem BioAssay, several laboratories
Only some compounds are listed: those with a hit (about 2.9% of all), similar ones and a draw of the others.
PG9 binder: PG9 antibody binding by small molecule; TR-FRET gp120-PG9 antibody binding; inhibition, % at 6.7 µM; 0.43% of 360,000 active; AID 624416; in the data active = inhibition above about 8.5%
Rev-erbA mod: modulates human Rev-erb alpha binding to DNA | 0.79% of 370,000 active | activity, % at 10 µM | P20393 | Rev-erbα–FITC-DNA binding, fluorescence polarization, 90 min;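 active = activity above about 14%, limit read from the data; passing the limit was not always enough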
Target sequence (P20393 whole entry, looked up): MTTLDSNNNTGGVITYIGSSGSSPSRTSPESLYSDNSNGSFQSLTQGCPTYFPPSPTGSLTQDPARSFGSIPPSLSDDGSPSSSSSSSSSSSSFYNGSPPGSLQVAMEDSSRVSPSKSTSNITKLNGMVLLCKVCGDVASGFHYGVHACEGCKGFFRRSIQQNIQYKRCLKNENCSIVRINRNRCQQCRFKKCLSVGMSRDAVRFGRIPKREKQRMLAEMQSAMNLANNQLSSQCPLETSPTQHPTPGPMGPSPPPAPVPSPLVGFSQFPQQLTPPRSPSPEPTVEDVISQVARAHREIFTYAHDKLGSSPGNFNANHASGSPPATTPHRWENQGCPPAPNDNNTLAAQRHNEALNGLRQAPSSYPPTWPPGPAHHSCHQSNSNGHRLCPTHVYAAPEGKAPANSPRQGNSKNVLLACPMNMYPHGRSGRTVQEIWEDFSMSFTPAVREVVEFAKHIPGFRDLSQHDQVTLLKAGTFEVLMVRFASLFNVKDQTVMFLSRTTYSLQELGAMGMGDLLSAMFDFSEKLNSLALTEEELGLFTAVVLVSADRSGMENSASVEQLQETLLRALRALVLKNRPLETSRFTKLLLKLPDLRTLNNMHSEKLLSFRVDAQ
iPSC survival up: increases survival of single human iPS cells; hiPSC single-cell survival, ATPlite luminescence; 100% = ROCK inhibitor wells, 0% = DMSO; survival enhancement, % at 20 µM; 0.044% of 360,000 active; in the data active = survival enhancement above about 18%;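 also: cells exposed to compounds for 16 hours before the ATP read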
MIN6 prolif: MIN6 beta-cell proliferation induction; 0.29% of 330,000 active; MIN6 cells proliferation, ATPlite luminescence, 48 h; cells starved in 0.2% serum; 100% = growth in 10% serum; proliferation, % at 10 µM;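 active = compounds whose signal lies at least 3.5 SD above the mean of all wells on their plate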
T cruzi repl: blocks replication of Trypanosoma cruzi | T. cruzi beta-gal in NIH3T3, luminescence, 90 h | inhibition, % (no concentration beside the values) | 1.4% of 300,000 active | AID 1885;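 active = mean inhibition across valid replicates above about 55%, limit read from the data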;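 also: signal also drops with host cell toxicity which is not excluded here; higher percent means less beta-gal luminescence so fewer parasites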
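Read-out: Parasite load inhibition, % | Test system: Mouse NIH/3T3 fibroblasts infected with β-gal-expressing T. cruzi Tulahuen C4 | Amount: 5,000 cells/well | Medium: DMEM, 2% fetal bovine serum | Signal: GalScreen β-gal luminescence, detergent lysis, 60 min | Timing: 3 h attach, ≥90 h co-culture | Also added: Tulahuen C4 trypomastigotes, 5000/well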
H9c2 TAG inh: inhibitors of triacylglycerol accumulation; H9c2 cells, Nile Red lipid (TAG) fluorescence; cells loaded with 200 µM oleic acid; inhibition, % at 12.5 µM; 0.66% of 230,000 active;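 active = pattern-corrected inhibition of lipid staining of at least 50% with the nuclear-stain viability signal not falling by more than 50%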
Rev-erbA confirm: confirmation of modulators of human Rev-erb alpha DNA binding; shares compounds with Rev-erbA mod; Rev-erb alpha FITC-DNA binding, fluorescence polarization, 90 min; activation, % at 25 µM; 61% of 3,000 active;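 active = activation at or above a set limit, or at least 3 SD above the negative control mean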
RORg DNA counter: counter-screen for Rev-erb alpha modulators: RORgamma DNA binding; AID 1259320; shares compounds with Rev-erbA mod; purified RORgamma protein-FITC-DNA binding, fluorescence polarization; 8% of 910 active; IC50, µM;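 active = Compounds whose fitted half-maximal concentration for disrupting protein-DNA binding is below 10 micromolar; the record names Rev-erb in its text, so the target is in doubt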
Each line names hits and unclear results; the compound was inactive in the other large screens (follow-up assays come after a bar, where shown).

COc1ccccc1-c1ccc2c(c1)C(C)(Cc1ccccc1C#N)C(=O)N2 (stereo unspecified)	Rev-erbA mod 47.8 (no result: MIN6 prolif, T cruzi repl) | Rev-erbA confirm 41.6 | RORg DNA counter inactive
CC1=C(C(=O)OC(C)C)C(C)C(C(=O)OC(C)C)=C(C)N1	none (no result: H9c2 TAG inh)
Cn1cc(C(=O)NC2CCCCCC2)c(=O)c2cc(S(=O)(=O)N3CCCC3)ccc21	Rev-erbA mod 32.1 (no result: H9c2 TAG inh) | Rev-erbA confirm 17.8
COc1cccc(S(=O)(=O)Nc2cccc(C(=O)N3CCOCC3)c2)c1	none
Cc1cccc(NC(=O)Nc2cnccn2)c1C	Rev-erbA mod 18 (no result: H9c2 TAG inh) | Rev-erbA confirm inactive
COc1ccccc1Oc1ccc2c(c1)C(=O)N(c1ccccc1)C2=O	Rev-erbA mod 67 | Rev-erbA confirm 48 | RORg DNA counter inactive
Cc1cc(SCc2cc(=O)[nH]c3ccccc23)nc2ccccc12	none (no result: H9c2 TAG inh)
COc1cc2c(cc1OC)/C(=C/C(=O)c1ccccc1)NCC2	none (no result: H9c2 TAG inh)
Cc1cc(N2CCC(C)CC2)n2nc(C)c(-c3ccccc3)c2n1	none
COc1ccc(-c2c(C#Cc3ccsc3)c3cc(-c4ccc5c(c4)OCCO5)ccc3n2C)cc1	Rev-erbA mod 54 (no result: T cruzi repl) | Rev-erbA confirm 77 | RORg DNA counter 3.4
Clc1nssc1=Nc1ccc(Br)cc1	none (no result: MIN6 prolif)
COc1ccc(C2=NN(C(=O)COc3ncnc4ccccc34)C(c3ccco3)C2)cc1 (stereo unspecified)	Rev-erbA mod 31 | Rev-erbA confirm inactive
COC(=O)[C@@]12CCCCN1[C@H](c1ccc(-c3cc(C(C)=O)cs3)c(OC)c1)[C@H]1C(=O)N(C)C(=O)[C@H]12	Rev-erbA mod 41 (no result: T cruzi repl) | Rev-erbA confirm 34
COc1ccc(-c2cc(C(F)(F)F)n3ncc(C(=O)NCC4CCCO4)c3n2)cc1 (stereo unspecified)	Rev-erbA mod 47.2 (no result: MIN6 prolif, T cruzi repl) | Rev-erbA confirm 21.9
Clc1ccc(-c2ccnc(-n3cccc3)n2)s1	Rev-erbA mod 17.9 | Rev-erbA confirm inactive
CN1/C(=C\C=N\O)C(C)(C)c2ccccc21	none (no result: H9c2 TAG inh)
CCc1c(C)sc(NC(=O)CCc2ccc(OC)cc2)c1C(N)=O	none
Cc1cc(C)c(C#N)c(SCC(=O)NC(C)(C)C)n1	none
O=C(CNC(=S)N(CCCN1CCOCC1)Cc1cccs1)NCc1ccccc1Cl	none (no result: H9c2 TAG inh)
COc1ccc(NC(=O)c2oc3ccccc3c2NC(=O)COc2ccccc2OC)c(OC)c1	Rev-erbA mod 42.5 (no result: H9c2 TAG inh) | Rev-erbA confirm 30.7
Cc1cc(C)c2nc(SCC(=O)N3CCCCC3)c(C#N)cc2c1	Rev-erbA mod 27.5 (no result: MIN6 prolif) | Rev-erbA confirm 23.3
CCC/C(=C1/c2ccccc2C(=O)N1c1ccccc1)c1ccc2c(c1)OCO2	none (no result: T cruzi repl, H9c2 TAG inh)
COC(=O)C1=C(C)NC(C)=C(C(=O)OCC(C)C)C1c1ccccc1[N+](=O)[O-] (stereo unspecified)	none
O=C(NCc1ccccc1)/C(=N\O)c1ccccc1	none (no result: T cruzi repl)
CC(C)CN(CCOc1cccc(N2C(=O)C3=C(CCCC3)C2=O)c1)CC(C)C	none (no result: H9c2 TAG inh)
O=C(C1=C(O)C(=O)N(CCN2CCOCC2)C1c1ccc(Cl)cc1)c1cc2ccccc2o1 (stereo unspecified)	none (no result: H9c2 TAG inh)
C[C@@]12C(=O)Nc3cc(Cl)ccc3C(=O)N1[C@H]1c3cc(Cl)ccc3OC[C@@H]1[C@@H]2c1ccccc1	none (no result: T cruzi repl)
Cc1ccc(-c2nnn3c2nc(NCCc2ccc(S(N)(=O)=O)cc2)c2ccccc23)cc1	Rev-erbA mod 48 (no result: H9c2 TAG inh) | Rev-erbA confirm 30
N#CC1=C(S)N(c2ccccc2)C(c2ccc(-c3cccc(Cl)c3)o2)NC1=O (stereo unspecified)	none (no result: H9c2 TAG inh)
COc1ccc(CNC(=O)C2CCC(CNS(=O)(=O)c3cccc4nsnc34)CC2)cc1 (stereo unspecified)	Rev-erbA mod 72 | Rev-erbA confirm 52 | RORg DNA counter inactive
COc1ccc2c(c1)c(/C=C/c1cc[n+](C)cc1)cn2C	Rev-erbA mod 100 (no result: H9c2 TAG inh) | Rev-erbA confirm 79 | RORg DNA counter inactive
Nc1ccn(CCCN2CCN(Cc3cccc4ccccc34)CC2)c(=O)n1	none (no result: MIN6 prolif, T cruzi repl)
CCc1ccc(-c2cc3c(=O)n(CC(=O)N4CCCC4)nc(C)n3n2)cc1	Rev-erbA mod 49 (no result: H9c2 TAG inh) | Rev-erbA confirm 20
CCOC(=O)N1CCN(S(=O)(=O)N2CCCC(C(=O)NCCCN3CCCCC3CC)C2)CC1 (stereo unspecified)	none (no result: H9c2 TAG inh)
CC(=O)Nc1ccc(NC(=O)Cn2c(CC(=O)N3CCCC3)nc3ccccc32)cc1	none (no result: PG9 binder, H9c2 TAG inh)
CCc1ccccc1N(C)S(=O)(=O)c1ccc2[nH]cc(C(=O)N3CCc4ccccc43)c(=O)c2c1	Rev-erbA mod 45.3 (no result: H9c2 TAG inh) | Rev-erbA confirm 26.8
O=C(Nc1cccnc1Cl)c1cc(-c2ccc(Br)cc2)on1	Rev-erbA mod 23 (no result: H9c2 TAG inh) | Rev-erbA confirm inactive
C=CCC[C@H](Cc1ccc(F)cc1)C(=O)OC[C@@H](C)NC(=O)[C@H](CC=C)CC(=O)N(CCO)Cc1ccccc1	none (no result: T cruzi repl)
CSc1nc2cc(C)nn2c(-c2ccccc2)c1C#N	Rev-erbA mod 25.9 | Rev-erbA confirm inactive
O=C(Nc1nnc(-c2ccc3c(c2)OCCO3)o1)c1ccc(Cc2ccccc2)cc1	Rev-erbA mod 30.9 | Rev-erbA confirm inactive
O=S(=O)(c1ccc(Cl)cc1)N1CCCC(C(F)(F)F)C1 (stereo unspecified)	none
Cc1ccc(NC(=O)CSc2nc3ccccc3nc2N2CCOCC2)c(C)c1	Rev-erbA mod 38.4 | Rev-erbA confirm 40.3 | RORg DNA counter inactive
O=C1COc2ccc(C(=O)COC(=O)c3c(F)cccc3Cl)cc2N1	Rev-erbA mod 16 (no result: T cruzi repl) | Rev-erbA confirm inactive
O=C(O)c1ccccc1-n1cccc1C(=O)O	none
Cc1cccc(Cc2nnc(CCC(=O)N(C)CCc3ccccc3)o2)c1	none
COc1ccc(-c2ccc(-c3noc(-c4ccccc4OC)n3)c(OC)n2)cc1	Rev-erbA mod 37 | Rev-erbA confirm inactive
Clc1ccc(OCCCN2CCc3ccccc3C2)c(Br)c1	none (no result: H9c2 TAG inh)
CC(=O)OCc1nc2ccccc2s1	none (no result: H9c2 TAG inh)
Cc1cc(=O)oc2cc(OC(C)C(=O)NCC3CCC(C(=O)O)CC3)c(Cl)cc12 (stereo unspecified)	none (no result: H9c2 TAG inh)
O=[N+]([O-])c1ccc(N2CCN(S(=O)(=O)c3ccccc3)CC2)cc1NCc1cccnc1	none
CCCCN(CCCC)c1nc2ccccc2nc1C(C#N)C(=O)NCCCOC (stereo unspecified)	Rev-erbA mod 69 | Rev-erbA confirm inactive
O=C(O)c1ccc(Cn2c(SCc3cc(=O)n4cc(Br)ccc4n3)nc3ccsc3c2=O)cc1	none (no result: iPSC survival up, H9c2 TAG inh)
CCOC(=O)c1c(NC(=S)Nc2ccc(OC)cc2)sc2c1CCC2	Rev-erbA mod 47 (no result: H9c2 TAG inh) | Rev-erbA confirm 37 | RORg DNA counter inactive
Cc1ccc2nc(NCCNC(=O)c3ccccc3)c(C#N)cc2c1	none
Cc1nc(N2CCN(c3ccccn3)CC2)c2c(C)c(C(=O)Nc3c(C)cc(Br)cc3C)sc2n1	Rev-erbA mod 28 (no result: H9c2 TAG inh) | Rev-erbA confirm inactive
